Bioassay records from PubChem.
Only some compounds are listed: those with a hit (about 0.58% of all), similar ones and a draw of the others.
OXTR potentiate: human OXTR potentiation; P30559; CHO-OTR cells, Fluo-8 calcium fluorescence, potentiator mode; 0% = oxytocin EC15, 100% = EC100; 320,000 compounds, 0.061% hits; activation, % at 3 µM;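 active means activation above that plate's cutoff, the mean activation of tested compounds plus 3 SD, cut at about 6.6% in these data, passing the limit was not always enough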
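Assay system: CHO cell line stably expressing human OTR. Reagent: EC15 oxytocin agonist. Dosing: single dose, 3.0 µM nominal final compound concentration. Timing: compound 6 min at room temperature before oxytocin, 100 s read. Signal: kinetic Fluo-8 calcium fluorescence. Controls: oxytocin EC15 low and EC100 high.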
V1aR counter: counter-screen for oxytocin receptor agonists: human V1a receptor agonists; AID 2797; CHO-V1R cells, Fluo-8 calcium fluorescence, agonist mode; 0% DMSO, 100% 3 nM vasopressin; 320,000 compounds, 0.25% hits; activation, % at 3 µM;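 active means activation above the mean activation of all tested compounds plus 3 SD, per screening run, cut at about 20% in these data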;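 further: signal is peak over basal fluorescence ratio across a 100 second FLIPR read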
zfTRPN1 agonist: zebrafish TRPN1 (NompC) channel agonism | HEK293 zebrafish TRPN1-YFP, Fluo-8 calcium fluorescence; 100% = response to 87 µM carbachol | activation, % at 3 µM | 220,000 compounds, 0.18% hits;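 active means activation above its plate's cutoff, the mean activation of test wells on that plate plus 3 SD, cut at about 19% in these data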
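Assay system: Zebrafish TRPN1-YFP in HEK293 cells | Incubation: Dye loading 1 h at 37 °C, then 30 min room temperature | Measured by: Kinetic Fluo-8 fluorescence, ex 470-495, em 515-575 nm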
TRPML3 ag: activates the human TRPML3 channel | Q8TDD5 | HEK293 TRPML3-YFP, Fluo-8 calcium fluorescence; 100% = the carbachol control signal | activation, % at 3 µM | 220,000 compounds, 0.29% hits | AID 1448;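 active means activation above its plate's cutoff, the mean activation of the plate's test wells plus 3 SD, cut at about 12% in these data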
Target sequence (Q8TDD5 whole entry, looked up): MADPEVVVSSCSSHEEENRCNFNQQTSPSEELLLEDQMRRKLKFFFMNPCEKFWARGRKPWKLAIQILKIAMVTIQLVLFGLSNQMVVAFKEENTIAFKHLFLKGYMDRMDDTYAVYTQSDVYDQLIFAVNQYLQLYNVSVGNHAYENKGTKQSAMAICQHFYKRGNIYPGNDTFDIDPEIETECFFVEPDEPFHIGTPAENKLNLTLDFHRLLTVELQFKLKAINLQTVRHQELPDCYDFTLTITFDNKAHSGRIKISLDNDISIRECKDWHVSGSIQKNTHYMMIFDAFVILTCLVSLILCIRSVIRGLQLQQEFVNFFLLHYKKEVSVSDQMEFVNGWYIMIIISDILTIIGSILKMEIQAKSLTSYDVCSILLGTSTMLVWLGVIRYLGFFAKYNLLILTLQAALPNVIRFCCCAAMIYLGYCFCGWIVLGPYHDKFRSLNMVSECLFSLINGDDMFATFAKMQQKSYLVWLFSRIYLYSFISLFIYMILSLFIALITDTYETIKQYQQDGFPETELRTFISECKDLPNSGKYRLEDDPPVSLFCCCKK
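Test system: HEK293 cells stably carrying human TRPML3-YFP; Doses: single dose, 3 µM final nominal compound, 0.3% DMSO final; Schedule: dye loading 1 h 37 °C then 30 min ambient, 125 s read; Technique: Fluo-8 calcium fluorescence; Benchmarks: high control carbachol 87 µM, low control DMSO.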
OXTR agonist: agonists of human oxytocin receptor. P30559. CHO-OTR cells, Fluo-8 calcium fluorescence; normalized: DMSO 0%, oxytocin 100%. activation, % at 3 µM. 320,000 compounds, 0.32% hits;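 active means activation above the mean of all tested compounds plus 3 SD, cutoff set per screening run, cut at about 20% in these data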;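 further: peak over basal fluorescence ratio from a 100 s FLIPR kinetic read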
OXTR ag confirm: human OXTR agonism, confirmation; shares compounds with OXTR agonist; CHO-OTR cells, Fluo-8 calcium fluorescence, agonist; activation, % at 3 µM; 390 compounds, 20% hits; AID 434963;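 active means mean activation above about 20% derived from the earlier single-dose screen, limit read from the data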;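 further: peak over minimum fluorescence ratio per well during a 100 second FLIPR read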
V1aR counter 3x: counter-screen for oxytocin receptor agonists: V1a receptor agonists; 390 compounds, 10% hits; AID 434991; activation, % at 3 µM; shares compounds with OXTR agonist; CHO-V1R cells, Fluo-8 calcium fluorescence, agonist;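 active means mean activation over triplicate exceeds the hit threshold set in the earlier primary screen, cut at about 20% in these data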;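 further: peak over basal fluorescence ratio within a 100 second read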
Numbers stand for hits; 0 = inactive; - = not tested or not shown; ! = not confirmed by another sample.

SMILES	OXTR potentiate	V1aR counter	zfTRPN1 agonist	TRPML3 ag	OXTR agonist	OXTR ag confirm	V1aR counter 3x
Cc1cc(C)nc(/N=C(\N)Nc2ccc(CC(=O)OC(C)C)cc2)n1	0	0	-	-	26	0	0
CC(C)(C)CNC(=O)c1cccc2c1C(=O)c1ccc(N3CCCC3)cc1S2(=O)=O	0	0	-	-	0	-	-
C/C(Cl)=C/Cn1c(N2CCCC2)nc2c1c(=O)[nH]c(=O)n2C	0	0	-	-	0	-	-
CN1CCN(C2Cc3ccccc3Sc3cc(C(F)(F)F)ccc32)CC1 (configuration not stated)	0	0	-	-	24	0	0
O=C(COC(=O)c1ccccc1NC(=O)c1ccco1)NC1CCCCC1	0	0	0	0	0	-	-
COc1ccc(CN(C)c2ccc(S(=O)(=O)N3CCN(C)CC3)cc2[N+](=O)[O-])cc1OC	0	0	-	-	26	0	0
O=C(NCc1ccc(OC(F)(F)F)cc1)c1cccc2c1C(=O)c1ccc(N3CCC(Cc4ccccc4)CC3)cc1S2(=O)=O	0	0	-	-	23	22	27
CC(=O)c1ccc(S(=O)(=O)Nc2ccc(C(=O)NCC(c3cccs3)N3CCOCC3)cc2)cc1 (configuration not stated)	0	0	-	-	0	-	-
O=C(O)c1ccc(N/N=C/c2cn(Cc3ccc(F)cc3)c3ccccc23)cc1	0	0	0	0	21	0	0
CCOC(=O)CSc1nc2c(sc(=S)n2-c2ccccc2OC)c(=O)n1-c1ccccc1OC	0	0	-	-	0	-	-
N=c1n(CC(=O)c2ccc(Br)s2)c2ccccc2n1Cc1ccccc1	0	0	0	0	23	22	0
COc1ccc(C(CCN2CCCC(C)C2)c2c(OC)cc(OC)c3c(-c4ccccc4)cc(=O)oc23)cc1 (configuration not stated)	0	0	-	-	22	0	0
CCC(C)NC(=O)CCNS(=O)(=O)c1ccc(Br)cc1 (configuration not stated)	0	0	0	0	0	-	-
Nc1cc(=O)[nH]c(SCc2ccc(Cl)cc2Cl)n1	0	0	-	-	22	0	0
Cc1cccc2sc(NC(=O)CCNS(=O)(=O)c3cccc4nonc34)nc12	0	0	0	0	20	0	0
COc1ccc(NC(=O)CSC2CC(=O)N(c3ccc4c(c3)OCCO4)C2=O)cc1 (configuration not stated)	0	0	0	0	0	-	-
CC(c1ccccc1)N1CCC(CNC(=S)Nc2cccc(Cl)c2)C1 (configuration not stated)	0	0	0	0	22	0	0
Cc1sc(NC(=O)c2ccco2)c(C(c2cccnc2)N2CCN(CCO)CC2)c1C (configuration not stated)	0	0	0	0	0	-	-
CC(C(=O)NCc1ccccn1)c1ccc([N+](=O)[O-])cc1 (configuration not stated)	0	0	0	0	0	-	-
CC(C)Cn1c(N)c(C(=O)COC(=O)c2ccc3c(c2)OCCO3)c(=O)n(C)c1=O	0	0	0	0	20	0	0
Cc1ccc(Oc2ccc(OCC(=O)OC3CCS(=O)(=O)C3)cc2)cc1 (configuration not stated)	0	0	0	0	25	0	0
Fc1ccc2cnc(-c3ccccc3)c(-c3cc(C(F)(F)F)cc(C(F)(F)F)c3)c2c1	0	0	-	-	0	-	-
Fc1ccc([C@@H]2CCNC[C@H]2COc2ccc3c(c2)OCO3)cc1	0	0	0	0	23!	0	0
COc1cccc(CNC(=O)C2CSC3(C)CCC(=O)N23)c1 (configuration not stated)	0	0	-	-	0	-	-
CC(=O)NCCOc1nc(N2CCCCC2)nc(N2CCCCC2)n1	0	0	0	0	0	-	-
Cc1ccc(OCCNc2cc(N3CCN(CCO)CC3)ccc2[N+](=O)[O-])cc1C	0	0	0	0	23	0	0
CCOc1cc(CNCCO)cc(Br)c1OCc1ccc(Cl)cc1Cl	0	0	0	0	21	0	0
CCc1ccccc1OC[C@@H](O)CN[C@H]1CCCc2ccccc21	0	0	-	-	22	0	0
